Key:
[1] = biological target: Fibroblast growth factor receptor (Homo sapiens, UniProt P22607+P11362+P22455+P21802); assay: Inhibitory concentration of compound against human fibroblast growth factor receptor; assay type: protein assay
[2] = biological target: Proto-oncogene tyrosine-protein kinase Src (Gallus gallus, UniProt P00523); assay: Inhibition of chicken c-Src tyrosine kinase
Method in brief: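 Recombinant avian c-Src expressed in baculovirus-infected insect cells, immunopurified on polystyrene beads carrying a covalently linked Src-specific monoclonal antibody. The enzyme-bead suspension was assayed in vitro with 40 µM ATP, measuring 32P-phosphate transfer into a trichloroacetic acid-precipitable random glutamate/tyrosine (4:1) copolymer. The IC50 was in µM.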

[3] = biological target: Platelet-derived growth factor receptor (Mus musculus, UniProt P05622+P26618); assay: Inhibitory concentration of compound against mouse Platelet-derived growth factor receptor
[4] = biological target: Epidermal growth factor receptor (Homo sapiens, UniProt P00533); assay: Inhibition of human epidermal growth factor receptor
Epidermal growth factor receptor, sequence (P00533 whole entry): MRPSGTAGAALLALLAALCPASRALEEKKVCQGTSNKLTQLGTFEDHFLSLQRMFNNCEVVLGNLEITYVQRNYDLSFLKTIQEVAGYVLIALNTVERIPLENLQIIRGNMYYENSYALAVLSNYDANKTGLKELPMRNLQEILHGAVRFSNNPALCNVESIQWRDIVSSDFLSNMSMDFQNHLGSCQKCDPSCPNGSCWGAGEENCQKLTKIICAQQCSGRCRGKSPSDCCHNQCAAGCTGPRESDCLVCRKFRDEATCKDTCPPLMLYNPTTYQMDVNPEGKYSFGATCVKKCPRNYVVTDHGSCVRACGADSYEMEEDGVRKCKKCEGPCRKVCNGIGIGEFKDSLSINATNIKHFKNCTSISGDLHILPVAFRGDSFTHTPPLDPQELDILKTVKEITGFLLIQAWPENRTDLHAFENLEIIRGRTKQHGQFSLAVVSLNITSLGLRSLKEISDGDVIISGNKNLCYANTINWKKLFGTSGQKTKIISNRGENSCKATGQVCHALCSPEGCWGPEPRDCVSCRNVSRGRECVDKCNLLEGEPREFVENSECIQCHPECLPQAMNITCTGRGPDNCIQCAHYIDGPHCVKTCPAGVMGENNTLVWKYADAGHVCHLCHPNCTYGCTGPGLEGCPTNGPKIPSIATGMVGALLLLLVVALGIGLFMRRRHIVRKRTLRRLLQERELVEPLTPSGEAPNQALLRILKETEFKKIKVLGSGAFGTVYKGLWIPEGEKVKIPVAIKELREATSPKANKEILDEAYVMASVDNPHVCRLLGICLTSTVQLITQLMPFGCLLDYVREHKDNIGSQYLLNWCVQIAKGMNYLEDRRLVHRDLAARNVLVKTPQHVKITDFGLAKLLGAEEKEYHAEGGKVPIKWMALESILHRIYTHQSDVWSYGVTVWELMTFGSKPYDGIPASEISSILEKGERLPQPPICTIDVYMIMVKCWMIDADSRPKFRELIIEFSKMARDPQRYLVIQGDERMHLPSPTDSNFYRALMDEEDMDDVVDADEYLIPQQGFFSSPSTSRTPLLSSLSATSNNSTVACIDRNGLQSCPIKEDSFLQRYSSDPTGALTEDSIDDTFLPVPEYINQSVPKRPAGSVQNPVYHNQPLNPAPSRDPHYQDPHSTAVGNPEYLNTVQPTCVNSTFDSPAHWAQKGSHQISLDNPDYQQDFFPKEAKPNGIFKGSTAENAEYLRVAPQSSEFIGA

Structure (SMILES) | IC50 [1] [nM] | IC50 [2] [nM] | IC50 [3] [nM] | IC50 [4] [nM]
COc1cc(OC)cc(-c2cc3cnc(N)nc3n(C)c2=O)c1 | 126 | > 50000 | 43100 | –
CN1CCN(CCCNc2ncc3cc(-c4c(Cl)cccc4Cl)c(=O)n(C)c3n2)CC1 | 348 | 237 | 2700 | –
CN(C)c1ncc2cc(-c3c(Cl)cccc3Cl)c(=O)n(C)c2n1 | > 50000 | > 50000 | > 50000 | > 50000
COc1cc(OC)cc(-c2cc3cnc(N)nc3nc2NC(=O)NC(C)(C)C)c1 | – | > 50000 | – | –
CCOc1cc(OCC)cc(-c2cc3cnc(N)nc3nc2NC(=O)NC(C)(C)C)c1 | 1650 | > 50000 | > 50000 | –
CC(C)(C)NC(=O)Nc1nc2nc(N)ncc2cc1-c1cc(C(F)(F)F)cc(C(F)(F)F)c1 | > 50000 | > 50000 | > 50000 | –
CN(C)c1cc(-c2cc3cnc(N)nc3nc2NC(=O)NC(C)(C)C)cc(N(C)C)c1 | > 16000 | > 50000 | > 50000 | –
CN1CCN(CCCNc2ncc3cc(-c4c(Cl)cccc4Cl)c(NC(=O)NC4CCCCC4)nc3n2)CC1 | – | – | – | 880
CN1CCN(c2ccc(Nc3ncc4cc(-c5c(Cl)cccc5Cl)c(=O)n(C)c4n3)cc2)CC1 | 51 | – | 115 | –
Cc1ncc2cc(-c3c(Cl)cccc3Cl)c(=O)n(C)c2n1 | > 50000 | > 50000 | > 50000 | > 50000

Next, values leading:

IC50 [1] [nM] | IC50 [2] [nM] | IC50 [3] [nM] | IC50 [4] [nM] | Structure (SMILES)
– | 9 | – | – | CCN(CC)CCOc1cccc(Nc2ncc3cc(-c4c(Cl)cccc4Cl)c(=O)n(C)c3n2)c1
– | 28 | – | 720 | COc1ccc(NC(=O)Nc2nc3nc(NCCCN4CCN(C)CC4)ncc3cc2-c2c(Cl)cccc2Cl)cc1
61 | 10 | 70 | – | Cn1c(=O)c(-c2c(Cl)cccc2Cl)cc2cnc(Nc3ccc(CC(=O)O)cc3)nc21
> 50000 | > 10000 | > 50000 | > 50000 | Cn1c(=O)c(-c2c(Cl)cccc2Cl)cc2cncnc21
– | 30 | – | 980 | CN1CCN(CCCNc2ncc3cc(-c4c(Cl)cccc4Cl)c(NC(=O)NCc4ccccc4)nc3n2)CC1

— ChEMBL document CHEMBL1131506, “Development of a binding model to protein tyrosine kinases for substituted pyrido[2,3-d]pyrimidine inhibitors” (J Med Chem, 1998)
